Source: PubChem
E-sel inducer = induces E-selectin expression in human endothelial cells. HUVEC E-selectin immunofluorescence imaging; normalized: neutral wells 0, TNF-alpha wells 100. activation, % at 7.58 µM. actives 0.37% (n = 260,000). AID 686992;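 active = mean E-selectin-positive cell signal at least 10% of the positive control, reached in at least 60% of replicates, without over 20% cell loss; inconclusive = no rule given, readout overlaps actives, possibly toxicity-flagged; inactive = the rest, including those meeting only one limit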
Target sequence (P16581 whole entry, looked up): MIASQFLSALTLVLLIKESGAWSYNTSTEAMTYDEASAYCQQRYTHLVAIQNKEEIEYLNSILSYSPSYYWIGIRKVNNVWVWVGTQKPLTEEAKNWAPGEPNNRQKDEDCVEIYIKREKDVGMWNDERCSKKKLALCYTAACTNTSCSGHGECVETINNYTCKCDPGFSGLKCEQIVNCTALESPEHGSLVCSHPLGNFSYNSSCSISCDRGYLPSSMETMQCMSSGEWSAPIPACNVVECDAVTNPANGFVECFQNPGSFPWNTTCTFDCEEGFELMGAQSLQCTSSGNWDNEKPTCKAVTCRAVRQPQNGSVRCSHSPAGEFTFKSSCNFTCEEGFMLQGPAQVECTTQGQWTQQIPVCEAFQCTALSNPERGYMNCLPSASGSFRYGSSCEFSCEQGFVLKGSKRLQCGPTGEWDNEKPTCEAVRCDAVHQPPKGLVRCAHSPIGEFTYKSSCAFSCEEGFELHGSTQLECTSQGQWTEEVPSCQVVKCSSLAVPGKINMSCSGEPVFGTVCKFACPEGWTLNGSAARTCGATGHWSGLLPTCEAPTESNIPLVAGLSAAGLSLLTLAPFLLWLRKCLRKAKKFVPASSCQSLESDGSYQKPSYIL
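Assay system: HUVEC primary endothelial cells. Input: 3,000 HUVEC seeded per well. Doses: one compound dose added by pin transfer. Read-out basis: % PE-positive cells. Benchmarks: TNF-alpha high, DMSO low. Detection: immunofluorescence imaging. Buffer or medium: EGM-2, gelatin.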
SIRT5 inh = blocks human SIRT5 desuccinylation of peptide. inhibition, % at 15 µM. Q9NXA8. Purified SirT5, succinyl-peptide AMC, trypsin-coupled fluorescence. actives 1.1% (n = 330,000); in the data active = inhibition above about 15%; inconclusive = no clear call, values can overlap the other calls
DENV2 CPE = inhibitors of DENV2 cytopathic effect; DENV2-infected cells, cytopathic effect rescue, plate reader; CPE inhibition, % at 9.99 µM; actives 1.7% (n = 350,000); AID 651640; in the data active = CPE inhibition above about 20%, passing the limit was not always enough; inconclusive = no clear call, values can overlap the other calls; tested in BHK-21 cells;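 note: 0% = median of neutral control wells and 100% = median of positive control wells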
* hit, by the source's call. An excerpt weighted towards active compounds, which were near 2.8% of everything screened.

Screening CC1CCc2sc(C(=O)NN)cc2C1 (centres undefined) returned SIRT5 inh -3 and DENV2 CPE 0.
C[C@@H]1CCCCO[C@H](CN(C)CC2CC2)[C@H](C)CN([C@@H](C)CO)C(=O)c2cc(NC(=O)Cc3ccccc3)ccc2O1 was read as E-sel inducer 0, SIRT5 inh 3 and DENV2 CPE 14.
For CN(C)/C=C/c1oc2ccc(O)cc2c1[N+](=O)[O-] the results were SIRT5 inh 24* and DENV2 CPE 3.
For C/C=C/c1ccc([C@H]2[C@@H](CO)N(Cc3cncnc3)C23CN(C(C)=O)C3)cc1 the results were E-sel inducer 0, SIRT5 inh 2 and DENV2 CPE -2.
`CCc1ccc(/C=C2/SC(=S)N(CCC(=O)NCCCN3CCOCC3)C2=O)cc1` gave E-sel inducer 0, SIRT5 inh -3 and DENV2 CPE 2.
`C/C=C/c1ccc([C@@H]2[C@@H](CO)N(C(=O)c3cnccn3)C23CN(C(=O)C2CC2)C3)cc1` gave E-sel inducer 0, SIRT5 inh -1 and DENV2 CPE -7.
O=C(Nc1cc(C(F)(F)F)ccc1N1CCOCC1)C1=NN(c2ccccc2)C(=O)CC1 was read as SIRT5 inh 1 and DENV2 CPE -4.
C[C@@H]1CN([C@@H](C)CO)C(=O)c2cccc(NC(=O)Nc3ccc(F)cc3)c2O[C@H]1CN(C)Cc1ccccc1 was read as E-sel inducer 0, SIRT5 inh 3 and DENV2 CPE -11.
For Cc1noc(C)c1NC(=O)Nc1ccc2c(c1)C(=O)N([C@H](C)CO)C[C@@H](C)[C@@H](CN(C)C(=O)Nc1ccc(C(F)(F)F)cc1)OCCCC[C@@H](C)O2 the results were E-sel inducer 0, SIRT5 inh 1 and DENV2 CPE -6.
`C[C@H](CO)N1C[C@H](C)[C@H](CN(C)C(=O)C2CCOCC2)Oc2ncc(Br)cc2C1=O` gave E-sel inducer 0, SIRT5 inh -1 and DENV2 CPE 8.
Screening CCCNC(=O)N1CCC2(CC1)CN(C(=O)NC(C)C)[C@@H](CO)c1c2c2ccc(OC)cc2n1C returned E-sel inducer 1, SIRT5 inh -3 and DENV2 CPE 0.
CCOC(=O)c1c(N)c2cc([N+](=O)[O-])cnc2n1C was read as E-sel inducer 1, SIRT5 inh -2 and DENV2 CPE 3.
Screening C[C@@H]1CN([C@@H](C)CO)C(=O)c2c(c3ccccc3n2C)-c2ccccc2CO[C@H]1CN(C)S(=O)(=O)c1ccc(Cl)cc1 returned E-sel inducer -1, SIRT5 inh 1 and DENV2 CPE 10.
For Clc1cccc(Cc2c(-c3ccccc3)nc3ccc(Cl)cn23)c1 the results were E-sel inducer 0, SIRT5 inh -2 and DENV2 CPE -1.
`COc1ccc(S(=O)(=O)Nc2ccc3c(c2)C(=O)N([C@@H](C)CO)C[C@H](C)[C@H](CN(C)C(=O)Nc2ccc(C(F)(F)F)cc2)OCCCC[C@H](C)O3)cc1` gave E-sel inducer 0, SIRT5 inh 9 and DENV2 CPE 109*.
For C[C@H](CO)N1C[C@H](C)[C@@H](CN(C)S(=O)(=O)c2cccs2)Oc2ccc(NS(=O)(=O)c3ccc(F)cc3)cc2CC1=O the results were E-sel inducer 1 and SIRT5 inh 5.
For O=C(Cc1ccc(NC(=O)C2CCCN(C(=O)C3CC3)C2)cc1)Nc1cccc(C(=O)N2CCCC2)c1 (centres undefined) the results were E-sel inducer 0, SIRT5 inh -3 and DENV2 CPE 62*.
CO[C@H]1CN(C)C(=O)c2ccc(NC(=O)c3cc(C)on3)cc2OC[C@H](C)N(C(C)=O)C[C@H]1C was read as E-sel inducer 0, SIRT5 inh -1 and DENV2 CPE 7.
Screening CCC(=O)N1CC[C@@H]2[C@H](CO)Nc3ccc(C#Cc4ccc(F)cc4)cc3[C@@H]21 returned E-sel inducer 59* and DENV2 CPE -12.
C[C@H]1CN([C@@H](C)CO)C(=O)c2cc(Br)cnc2O[C@H]1CN(C)C(=O)C1CCOCC1 was read as E-sel inducer 1, SIRT5 inh -1 and DENV2 CPE 24*.
`CCC(=O)Nc1ccc2c(c1)OC[C@H](C)N(Cc1cccnc1)C[C@@H](C)[C@@H](OC)CN(C)C2=O` gave E-sel inducer 0, SIRT5 inh -4 and DENV2 CPE -8.
`CCOC(=O)C(C)Oc1cc(Cl)c(C=O)cc1OC` (centres undefined) gave SIRT5 inh 16* and DENV2 CPE 6.
`Cc1noc(C)c1NC(=O)N(C)C[C@H]1Oc2ccc(NS(=O)(=O)c3cn(C)cn3)cc2CC(=O)N([C@H](C)CO)C[C@@H]1C` gave SIRT5 inh 3 and DENV2 CPE 48*.
For CC(C)NC(=O)Nc1cccc2c1O[C@@H](CN(C)Cc1ccc3c(c1)OCO3)[C@H](C)CN([C@H](C)CO)C2=O the results were E-sel inducer 0 and SIRT5 inh 1.
Screening COc1ccc([C@H]2CC(=O)C=C(c3ccc(CNC(=O)OC(C)(C)C)cc3)C2)cc1 returned E-sel inducer 30* and DENV2 CPE -9.
Cc1cccc(N2C(=O)N3[C@H](c4ccc(Br)cc4)[C@@H]4C(=O)N(C(C)(C)C)C(=O)[C@@H]4[C@]3(C)C2=O)c1 was read as E-sel inducer 0, SIRT5 inh -1 and DENV2 CPE 26*.
CN1C(=O)c2cc(NS(C)(=O)=O)ccc2OC[C@@H]2O[C@H](CC(=O)NCc3ccc(-c4ccccc4)cc3)CC[C@H]21 was read as E-sel inducer 1, SIRT5 inh 2 and DENV2 CPE -3.
For Cc1noc(C)c1S(=O)(=O)Nc1ccc2c(c1)C(=O)N([C@@H](C)CO)C[C@@H](C)[C@@H](CN(C)C(=O)CCC(F)(F)F)OCCCC[C@H](C)O2 the results were E-sel inducer 0, SIRT5 inh -7 and DENV2 CPE 16.
Screening C[C@@H]1CCCCO[C@@H](CN(C)C(=O)Nc2cccc3ccccc23)[C@H](C)CN([C@H](C)CO)C(=O)c2cc(NS(=O)(=O)c3cn(C)cn3)ccc2O1 returned E-sel inducer 0 and DENV2 CPE -11.
For O=C(C[C@H]1CC[C@H]2[C@@H](COC[C@H](O)CN2C(=O)Nc2ccccc2)O1)NCCCN1CCOCC1 the results were E-sel inducer 0, SIRT5 inh 2 and DENV2 CPE -2.
`CCCC[C@@H]1CNCCN1CCc1cc(C(F)(F)F)cc(C(F)(F)F)c1` gave E-sel inducer 0 and DENV2 CPE 8.
Screening C[C@H]1CCCCO[C@H](CN(C)S(=O)(=O)c2ccccc2)[C@@H](C)CN([C@@H](C)CO)C(=O)c2cc(NC(=O)Nc3ccc(F)cc3)ccc2O1 returned E-sel inducer 1, SIRT5 inh 0 and DENV2 CPE -6.
Screening O=C(O)c1ccccc1O returned E-sel inducer 0, SIRT5 inh -4 and DENV2 CPE -3.
CC(=O)Oc1ccc(/C=C2/SC(=S)N(Cc3ccccc3)C2=O)cc1 was read as SIRT5 inh 16* and DENV2 CPE 6.
Screening COc1cccc(-c2ccc([C@@H]3[C@H]4CN(CC5CC5)CCCCN4[C@H]3CO)cc2)c1 returned E-sel inducer 0, SIRT5 inh -3 and DENV2 CPE 58*.
Screening COCC(=O)Nc1ccc2c(c1)C(=O)N(C)C[C@@H](OC)[C@@H](C)CN(C(C)=O)[C@H](C)CO2 returned E-sel inducer 0 and SIRT5 inh 0.
